Reference: PMC10173165 (Journal of Advanced Research, 2022)
Ends that are not written are not given here.

What was measured:
[1] = Intravenous and oral pharmacokinetic profile; type: in vivo, ICR mice; conditions: male, ICR, mouse, plasma
[2] = Genotoxicity safety assessment
NCI-N87 xenograft = assay: NCI-N87 tumor xenograft with IHC; type: in vivo, athymic nude mice
In short: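 Female athymic nude mice (5 weeks old) received 5 × 10^6 NCI-N87 cells s.c. in PBS into the right flank and were randomised at 90–100 mm3 (n = 5/group). Dosing was 4 mg/kg i.v. in DMAC/Tween80/saline (5:10:85), six times at 3-day intervals. Caliper volume (L × W2)/2 was followed to day 28. Paraffin tumour sections were stained for HER2 and Ki-67 (DAB), with IHC score = intensity × fraction (0–300) over 10 fields per sample.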

[3] = molecular target: T1, (His)6-MED23_391–582 / FITC-ELF3_129–145 (Homo sapiens, UniProt Q9ULK4); assay: Fluorescence polarization assay; type: binding; conditions: negative control
T1 sequence (Q9ULK4 391-582): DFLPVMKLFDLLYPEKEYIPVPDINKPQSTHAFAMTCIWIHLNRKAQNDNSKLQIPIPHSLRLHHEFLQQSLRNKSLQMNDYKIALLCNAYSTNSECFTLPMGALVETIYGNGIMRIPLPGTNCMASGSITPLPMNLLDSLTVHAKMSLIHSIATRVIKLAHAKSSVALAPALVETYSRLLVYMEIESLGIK

Nluc-ELF3^WT = molecular target: T2, Nluc-ELF3^WT (human, UniProt P78545-1 1-371); assay: split reporter
T2 sequence: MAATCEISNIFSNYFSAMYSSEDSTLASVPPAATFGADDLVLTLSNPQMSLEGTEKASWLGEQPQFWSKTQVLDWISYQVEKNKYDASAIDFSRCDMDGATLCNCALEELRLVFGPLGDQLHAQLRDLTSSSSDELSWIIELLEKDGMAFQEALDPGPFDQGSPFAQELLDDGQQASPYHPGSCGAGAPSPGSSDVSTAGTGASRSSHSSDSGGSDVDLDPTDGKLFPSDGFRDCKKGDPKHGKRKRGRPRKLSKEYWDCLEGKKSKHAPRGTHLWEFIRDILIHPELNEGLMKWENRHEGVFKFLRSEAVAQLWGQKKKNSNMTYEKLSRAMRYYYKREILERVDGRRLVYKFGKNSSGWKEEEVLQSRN

(His)6-MED23_(391–582) = molecular target: T3, (His)6-MED23_(391–582) (human, UniProt Q9ULK4 391-582); assay: fluorescence polarisation
T3 sequence: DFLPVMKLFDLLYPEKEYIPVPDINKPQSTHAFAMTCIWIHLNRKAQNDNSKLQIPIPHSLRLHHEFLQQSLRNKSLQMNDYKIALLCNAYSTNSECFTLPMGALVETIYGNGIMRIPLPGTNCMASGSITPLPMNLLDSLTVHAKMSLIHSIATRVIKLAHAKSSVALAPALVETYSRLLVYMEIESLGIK

[4] = 4 mg/kg IV, compared to untreated control

CC(=O)N1N=C(c2cccc(O)c2)CC1c1ccc(Cl)cc1 (stereo not drawn) [Compound 15]
half-life ([1]; iv): 9.74 ± 2.76 h | bioavailability ([1]; po): 25.1% | half-life ([1]; po): 10.9 ± 11 h | Genotoxicity [2]: no association of genotoxicity | Tumor growth (NCI-N87 xenograft; 4 mg/kg IV every 3 days): significant tumor growth retardation | Decrease in proliferation marker Ki67 (IHC) (NCI-N87 xenograft; [4]): 4.5 fold | Reduction of HER2 level in the tumor (IHC) (NCI-N87 xenograft; [4]): 1.8 fold

COc1ccc(C2CC(c3ccccc3O)=NN2C(C)=O)c2ccccc12 (stereo not drawn) [Compound 18]
Change of FP signal [3]: made no such changes

B1: Cluc-MED23_(391-582)^WT (domain or fragment)
chain: DFLPVMKLFDLLYPEKEYIPVPDINKPQSTHAFAMTCIWIHLNRKAQNDNSKLQIPIPHSLRLHHEFLQQSLRNKSLQMNDYKIALLCNAYSTNSECFTLPMGALVETIYGNGIMRIPLPGTNCMASGSITPLPMNLLDSLTVHAKMSLIHSIATRVIKLAHAKSSVALAPALVETYSRLLVYMEIESLGIK
fold change of luciferase activity relative to control (Nluc-ELF3^WT): 5.2 fold

B2: Cluc-MED23_(391-582)^K397A (domain or fragment)
chain: DFLPVMALFDLLYPEKEYIPVPDINKPQSTHAFAMTCIWIHLNRKAQNDNSKLQIPIPHSLRLHHEFLQQSLRNKSLQMNDYKIALLCNAYSTNSECFTLPMGALVETIYGNGIMRIPLPGTNCMASGSITPLPMNLLDSLTVHAKMSLIHSIATRVIKLAHAKSSVALAPALVETYSRLLVYMEIESLGIK
fold change of luciferase activity relative to control (Nluc-ELF3^WT): 4.8 fold

B3: Cluc-MED23_(391-462) (domain or fragment)
chain: DFLPVMKLFDLLYPEKEYIPVPDINKPQSTHAFAMTCIWIHLNRKAQNDNSKLQIPIPHSLRLHHEFLQQSL
fold change of luciferase activity vs control (Nluc-ELF3^WT): 6 fold

TSSSSDELSWIIELLEK (also: FITC label, position not given here) [FITC-labeled ELF3_(129–145) peptide]
binding result ((His)6-MED23_(391–582)): binds
